Results published in ChEMBL document CHEMBL4270646, “Novel antimalarial chloroquine- and primaquine-quinoxaline 1,4-di-N-oxide hybrids: Design, synthesis, Plasmodium life cycle stage profile, and preliminary toxicity studies” (Eur J Med Chem, 2018).
Active and inactive are the calls of the source. No cut-off for these calls is given here.

What was measured:
[1] = Cytotoxicity against human HepG2 cells assessed as reduction in cell viability after 48 hrs by MTT assay; type: cell-based
How it was run: (§1)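 Cells seeded at 2 × 10^5 per well and allowed 24 h at 37°C, 5% CO2 to form a monolayer. Dilutions added in triplicate and incubated 48 h. MTT (2 mg/mL) then added for 4 h, followed by DMSO for 20 min at room temperature. Absorbance read at 550 nm; DMSO diluent and untreated cells served as negative controls. CC50 derived from the curve.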

[2] = Selectivity index, ratio of CC50 for human HepG2 cells to IC50 for multidrug-resistant Plasmodium falciparum […]; type: toxicity; conditions: read-out: Ratio CC50/IC50
How it was run: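 Selectivity index = HepG2 CC50 / FCR-3 IC50. CC50 from MTT assay after 48 h exposure, A550. IC50 from 48 h Hoechst 33342 flow-cytometry assay.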

[3] = Cytotoxicity against human HepG2 cells expressing CD81 assessed as reduction in cell viability after 48 hrs by MTT assay; type: cell-based; how it was run: as §1
[4] = Cytotoxicity against human primary hepatocytes assessed as reduction in cell viability after 48 hrs by MTT assay; type: cell-based, Hepatocyte; how it was run: as §1
[5] = Selectivity index, ratio of CC50 for human HepG2 cells expressing CD81 to IC50 for GFP-expressing Plasmodium yoelii sporozoites; type: toxicity; conditions: read-out: Ratio CC50/IC50
How it was run: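 Selectivity index = CC50 (matching cell) / IC50 (matching parasite). Cell–parasite pairs: HepG2-CD81 with P. yoelii, HepG2 with P. berghei, human hepatocytes with P. falciparum.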

Plasmodium yoelii [6] = assay: Potency index, ratio of primaquine IC50 to compound IC50 for GFP-expressing Plasmodium yoelii sporozoites infected in human HepG2 cells expressing CD81; type: functional
Plasmodium yoelii [7] = assay: Antiplasmodial activity against Plasmodium yoelii 17XNL sporozoites infected in BALB/c mouse assessed as decrease in peripheral blood parasite levels at 100 mg/kg, po measured at day 5 by […]; type: functional, organism-based
How it was run: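 BALB/c mice (6-8 weeks, 20-23 g), n=4 per hybrid group and n=5 per control. Dosed orally at 100 mg/kg (100 µL) on days -1, 0, +1 and +2. Vehicle was DMSO 100%; primaquine diphosphate given at 30 mg/kg daily. On day 0, 5 x 10^3 cryopreserved P. yoelii 17XNL sporozoites injected i.v. Parasitaemia read by Giemsa smear and SYBR Green flow cytometry. Groups compared by Kruskal-Wallis test.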

Plasmodium berghei [8] = assay: (§2) Antiplasmodial activity against GFP-expressing gametocytes of Plasmodium berghei sporozoites in Anopheles stephensi mosquitoes feeded on blood from infected Swiss mouse assessed as reduction in number of oocysts in mosquito midgut at 100 mg/kg, ip pretreated for 1.5 hrs followed by blood feeding of mosquito and measured at 8 days post mosquitoes infection by fluorescence microscopic method relative to control; type: functional; parameters: scale not given: the % may be the effect or the level left
How it was run: (§3)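 Swiss mice (female, 6 weeks) infected i.p. with PbGFP-infected red cells (200 µL, 3000 parasites/µL). Gametocytes monitored 4 days by Giemsa smear and exflagellation. Hybrid given i.p. at 100 mg/kg in DMSO 1.5 h before A. stephensi fed 1 h on mice with 1% gametocytes. Controls were untreated and DMSO-treated mice. Thirty mosquitoes per group dissected after 8 days. Midgut oocysts counted by fluorescence microscopy against control mosquitoes taken as 100%.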

Plasmodium berghei [9] = assay: as §2, with “in” for “in number of oocysts in”, “infection” for “midgut”; type: functional; parameters: scale not given: the % may be the effect or the level left; how it was run: as §3
Mus musculus [10] = assay: Acute toxicity in BALB/c mouse assessed as appearance of normal coloured mucosa at 300 to 500 mg/kg, po administered as single dose measured every day for 14 days; type: organism-based; conditions: in vivo, 336 h
How it was run: (§4)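 Female BALB/c mice, 6-8 weeks old, 20-23 g, in groups of three. Single oral dose of 300 or 500 mg/kg; vehicle DMSO 100% given to controls. Mice watched for signs of toxicity for 4 h after dosing. Physical appearance, injury, pain and illness recorded daily for 14 days. Euthanasia in a CO2 chamber on day 14 or earlier if suffering.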

Mus musculus [11] = assay: Acute toxicity in BALB/c mouse assessed as necrosis of liver at 500 mg/kg, po administered as single dose measured at day 14 by haematoxylin and eosin staining based microscopic analysis; type: organism-based; conditions: in vivo
How it was run: (§5)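 Female BALB/c mice, groups of three, single oral dose; vehicle DMSO 100% for controls. Mice euthanised with CO2 on day 14, or earlier if suffering. Gross necropsy performed. Spleen, liver and kidney fixed in formaldehyde 37%, stained with haematoxylin and eosin and examined by light microscopy.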

Mus musculus [12] = assay: Acute toxicity in BALB/c mouse assessed as necrosis of kidney at 500 mg/kg, po administered as single dose measured at day 14 by haematoxylin and eosin staining based microscopic analysis; type: organism-based; conditions: in vivo; how it was run: as §5
Mus musculus [13] = assay: Acute toxicity in BALB/c mouse assessed as mouse survival at 300 mg/kg, po administered as single dose measured every day for 14 days; type: organism-based; conditions: in vivo, 336 h; how it was run: as §4
Mus musculus [14] = assay: Acute toxicity in BALB/c mouse assessed as effect on blood urea nitrogen level at 300 to 500 mg/kg, po administered as single dose measured at day 14; type: organism-based; conditions: in vivo
Mus musculus [15] = assay: Acute toxicity in BALB/c mouse assessed as effect on creatinine level at 300 to 500 mg/kg, po administered as single dose measured at day 14; type: organism-based; conditions: in vivo
Mus musculus [16] = assay: Acute toxicity in BALB/c mouse assessed as effect on total bilirubin level at 300 to 500 mg/kg, po administered as single dose measured at day 14; type: organism-based; conditions: in vivo
Mus musculus [17] = assay: Induction of alanine transferase level in BALB/c mouse at 300 to 500 mg/kg, po administered as single dose measured at day 14 (reference value: 34 to 78 U/L); type: organism-based; conditions: in vivo
How it was run: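 BALB/c female mice (6-8 weeks, 20-23 g), groups of three, given one oral dose of 300 or 500 mg/kg; DMSO 100% vehicle for controls. Observed 4 h after dosing, then daily for 14 days. Euthanized on day 14 or on signs of suffering. Blood biochemistry, including alanine transferase, compared with the range in untreated mice.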

[18] = Genotoxicity in Salmonella typhimurium TA1535 harboring pSK1002 assessed as bacterial survival at 0.001 to 0.063 mg/ml after 4 hrs in absence of Sprague-Dawley rat liver S9 fraction by SOS/umu assay relative to control; type: toxicity, organism-based; conditions: salmonella enterica subsp. enterica serovar typhimurium; read-out: Survival
How it was run: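 Log-phase S. typhimurium TA1535/pSK1002 (OD600 0.15–0.4) exposed for 4 h at 37°C with shaking, with 10% rat S9 mix or PBS. Eleven twofold dilutions tested from 1 mg/mL final; DMSO as solvent control. A600 read. Survival expressed as % of negative-control A600.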

## COc1cc(NC(C)CCCNC(=O)c2c(C)[n+]([O-])c3ccccc3[n+]2[O-])c2ncccc2c1 (stereo not drawn)
[1]
  CC50 at 48 h: 39.5 µM
[2]
  selectivity ratio: 0.58
[3]
  CC50 at 48 h: > 213 µM
[4]
  CC50 at 48 h: > 213 µM
[5]
  selectivity ratio: 153
Plasmodium yoelii [6]
  Ratio IC50: 1.5
Plasmodium yoelii [7]
  Activity: Active
Plasmodium berghei [8]
  Activity: 92%
Plasmodium berghei [9]
  Activity: 20%
Mus musculus [10]
  Activity: Non-Toxic
Mus musculus [11]
  Activity: Non-Toxic
Mus musculus [12]
  Activity: Non-Toxic
Mus musculus [13]
  Activity: Non-Toxic
Mus musculus [14]
  Activity: Non-Toxic
Mus musculus [15]
  Activity: Non-Toxic
Mus musculus [16]
  Activity: Non-Toxic
Mus musculus [17]
  Activity: 82 U/L
[18]
  viability at 4 h: > 80%
